# Source: ChEMBL document CHEMBL1136047, “Discovery of N-[2-[2-[[3-methoxy-4-(5-oxazolyl)phenyl]amino]-5-oxazolyl]phenyl]-N-methyl-4- morpholineacetamide as a novel and potent inhibitor of inosine monophosphate dehydrogenase with excellent in vivo activity” (J Med Chem, 2002)
# Columns and labels:
# CCRF-CEM = assay: In vitro secondary T-cell (CEM) proliferation assay; format: functional, cell-based; details: Homo sapiens
# How it was run: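 Inhibition of CEM T-cell line proliferation. IC50 in μM, reported as the mean of n = 3 determinations.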
# [1] = molecular target: T1, Inosine-5'-monophosphate dehydrogenase 2 (Homo sapiens, UniProt P12268); assay: Inhibition of human inosine-5'-monophosphate dehydrogenase 2
# [2] = Cmax was evaluated after 20 umol/kg of peroral administration; format: ADME, organism-based; parameters: dose 20 umol/kg, route oral; details: rat, in vivo, po
# How it was run: (§1)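 Pharmacokinetics measured in rats.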
# [3] = Plasma clearance was evaluated after 10 uM/kg of intra arterial administration; format: ADME, organism-based; details: rat; how it was run: as §1
# [4] = Bioavailability was evaluated after 20 uM/kg of peroral administration; format: ADME, organism-based; details: rat, in vivo, po, read-out: Bioavailabiility; how it was run: as §1
# [5] = Half-life was evaluated after 10 uM/kg of intra arterial administration; format: ADME, organism-based; details: rat, in vivo; how it was run: as §1
# [6] = Half-life was evaluated after 20 uM/kg of peroral administration; format: ADME, organism-based; details: rat, in vivo, po; how it was run: as §1
# Rattus norvegicus [7] = assay: Area under the curve was evaluated after 10 uM/kg of intra arterial administration; format: ADME, organism-based; details: in vivo, other; how it was run: as §1
# Rattus norvegicus [8] = assay: Area under the curve was evaluated after 20 uM/kg of peroral administration; format: ADME, organism-based; details: in vivo, po; how it was run: as §1
# [9] = Vss was evaluated after 10 uM/kg of intra arterial administration; format: ADME, organism-based; details: rat, in vivo, read-out: Vss; how it was run: as §1
# [10] = molecular target: T1, Inosine-5'-monophosphate dehydrogenase 2; assay: In vitro concentration that causes 50% inhibition of Inosine-5'-monophosphate dehydrogenase 2
# How it was run: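 Inhibition of IMPDH type II catalytic activity. IC50 reported as the mean of n = 3 determinations.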
SMILES,IC50 (CCRF-CEM) [nM],IC50 [1] [nM],also measured
COc1cc(Nc2ncc(-c3ccccc3N(C)C(=O)CCN3CCOCC3)o2)ccc1-c1cnco1,680,13,–
COc1cc(Nc2ncc(-c3ccccc3N(C)C(=O)CNC(C)(C)C)o2)ccc1-c1cnco1,700,20,–
COc1cc(Nc2ncc(-c3ccccc3C(=O)N(C)C)o2)ccc1-c1cnco1,9000,141,–
COc1cc(Nc2ncc(-c3ccccc3N(C)C(=O)CN3CCOCC3)o2)ccc1-c1cnco1,–,12,Cmax [2]: 1500 nM; clearance [3]: 71 mL/min/kg; bioavailability [4]: 25%; half-life [5]: 5.9 h; half-life [6]: 2.5 h; AUC (Rattus norvegicus [7]): 2.37 µM·h; AUC (Rattus norvegicus [8]): 1.2 µM·h; Vd [9]: 2.1 L/kg
COc1cc(Nc2ncc(-c3ccccc3C)o2)ccc1-c1cnco1,> 10000,25,–
COc1cc(Nc2ncc(-c3ccccc3OC)o2)ccc1-c1cnco1,7000,23,–
COc1cc(Nc2ncc(-c3ccccc3C(=O)O)o2)ccc1-c1cnco1,–,–,inhibition [10]: 11%
COc1cc(Nc2ncc(-c3ccccc3NC(C)=O)o2)ccc1-c1cnco1,1000,30,–
COc1cc(Nc2ncc(-c3ccccc3N(C)C(=O)Cn3cncn3)o2)ccc1-c1cnco1,650,13,–
CNCC(=O)N(C)c1ccccc1-c1cnc(Nc2ccc(-c3cnco3)c(OC)c2)o1,960,22,–
COc1cc(Nc2ncc(-c3cccc(C)c3)o2)ccc1-c1cnco1,> 10000,70,–
CNC(=O)c1ccccc1-c1cnc(Nc2ccc(-c3cnco3)c(OC)c2)o1,8000,104,–
CCOC(=O)c1ccccc1-c1cnc(Nc2ccc(-c3cnco3)c(OC)c2)o1,> 10000,127,–
COc1cc(Nc2ncc(-c3ccccc3N(C)C(=O)Cn3cccn3)o2)ccc1-c1cnco1,890,11,–
COc1cccc(-c2cnc(Nc3ccc(-c4cnco4)c(OC)c3)o2)c1,> 10000,97,–
COc1cc(Nc2ncc(-c3ccccc3N(C)C(C)=O)o2)ccc1-c1cnco1,730,18,–
COc1ccc(-c2cnc(Nc3ccc(-c4cnco4)c(OC)c3)o2)cc1,9000,115,–
COc1cc(Nc2ncc(-c3ccccc3)o2)ccc1-c1cnco1,7000,20,–
COc1c(C)c2c(c(O)c1C/C=C(\C)CCC(=O)O)C(=O)OC2 [MYCOPHENOLIC ACID],340,–,–
COc1cc(Nc2ncc(-c3ccc(C)cc3)o2)ccc1-c1cnco1,> 10000,85,–
COc1cc(NC(=O)Nc2cccc(CNC(=O)O[C@H]3CCOC3)c2)ccc1-c1cnco1 [MERIMEPODIB],430,10,–
COc1cc(Nc2ncc(-c3ccccc3N(C)C(=O)CN3CCN(C)CC3)o2)ccc1-c1cnco1,940,17,–
COc1cc(Nc2ncc(-c3ccccc3N(C)C(=O)CN(C)C)o2)ccc1-c1cnco1,1000,15,–
COc1cc(Nc2nc(C)c(-c3ccccc3)o2)ccc1-c1cnco1,9000,27,–
CCc1nc(Nc2ccc(-c3cnco3)c(OC)c2)oc1-c1ccccc1,> 10000,86,–
